Data on 26 compounds can be found in ChEMBL document CHEMBL3091443, “Synthesis of novel 7-substituted pyrido[2',3':4,5]furo[3,2-d]pyrimidin-4-amines and their N-aryl analogues and evaluation of their inhibitory activity against Ser/Thr kinases” (Bioorg Med Chem Lett, 2013).

For orientation: IC50 means the midpoint of a concentration-inhibition curve.

The target in experiment [1] is Glycogen synthase kinase-3 (Sus scrofa, UniProt B2LUN4+I6LNT8). In words: Inhibition of pig brain GSK3alpha/beta using YRRAAVPPSPSLSRHSSPHQpSEDEEE as substrate after 30 mins by scintillation counting analysis. Summed up:
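Screened first at 10 μM final; compounds giving under 50% inhibition at that level were recorded as IC50 >10 μM. Kinase activity was assayed in triplicate, and IC50 values are reported in μM.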

The target in experiment [2] is Cyclin-dependent kinase 5/CDK5 activator 1 (Homo sapiens, UniProt Q00535). In words: Inhibition of human recombinant CDK5/p25 using [gamma-33P]ATP as substrate after 30 mins by scintillation counting analysis. In kind it is protein-complex assay. In outline: (§1)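 Compounds were screened first at 10 µM final; those giving under 50% inhibition were scored as IC50 >10 µM, and the rest were taken to IC50 determination (µM). Kinase activities were assayed in triplicate, with standard deviation of single data points typically below 10%. Assay procedures are cited to earlier reports.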
Cyclin-dependent kinase 5/CDK5 activator 1, sequence (Q00535 whole entry): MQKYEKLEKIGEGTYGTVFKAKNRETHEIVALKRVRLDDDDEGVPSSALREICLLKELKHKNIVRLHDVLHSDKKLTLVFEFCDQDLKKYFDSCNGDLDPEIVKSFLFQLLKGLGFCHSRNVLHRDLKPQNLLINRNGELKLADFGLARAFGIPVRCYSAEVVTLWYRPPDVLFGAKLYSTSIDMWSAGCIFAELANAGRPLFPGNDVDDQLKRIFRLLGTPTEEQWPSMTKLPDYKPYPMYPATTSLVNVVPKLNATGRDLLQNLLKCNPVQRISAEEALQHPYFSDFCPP
Cyclin-dependent kinase 5/CDK5 activator 1, sequence (Q15078 whole entry, further chain): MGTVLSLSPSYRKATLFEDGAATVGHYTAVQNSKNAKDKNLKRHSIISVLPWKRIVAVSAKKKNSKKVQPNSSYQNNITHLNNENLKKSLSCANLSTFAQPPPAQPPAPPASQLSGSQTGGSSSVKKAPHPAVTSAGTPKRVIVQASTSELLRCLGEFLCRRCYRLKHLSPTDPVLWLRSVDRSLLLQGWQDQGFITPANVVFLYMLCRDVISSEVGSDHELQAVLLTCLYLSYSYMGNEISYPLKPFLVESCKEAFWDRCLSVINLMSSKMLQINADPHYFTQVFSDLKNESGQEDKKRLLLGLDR

The target in experiment [3] is Dual specificity protein kinase CLK1 (Homo sapiens, UniProt P49759). In words: Inhibition of human recombinant GST-tagged CLK1 expressed in Escherichia coli using GRSRSRSRSRSR as substrate. Summed up:
as §1

Experiment [4] can be described thus: Inhibition of pig brain CK1delta/epsilon using RRKHAAIGpSAYSITA as substrate after 30 mins by scintillation counting analysis. Further details: species or system Sus scrofa. In outline:
as §1

Experiment [5] has as its target Dual specificity tyrosine-phosphorylation-regulated kinase 1A (Rattus norvegicus, UniProt Q63470). Kind of experiment: Inhibition of rat recombinant GST-tagged DYRK1A expressed in Escherichia coli using KKISGRLSPIMTEQ as substrate after 30 mins by scintillation counting analysis. In outline: as §1

Dual specificity protein kinase CLK1, sequence (P49759 whole entry): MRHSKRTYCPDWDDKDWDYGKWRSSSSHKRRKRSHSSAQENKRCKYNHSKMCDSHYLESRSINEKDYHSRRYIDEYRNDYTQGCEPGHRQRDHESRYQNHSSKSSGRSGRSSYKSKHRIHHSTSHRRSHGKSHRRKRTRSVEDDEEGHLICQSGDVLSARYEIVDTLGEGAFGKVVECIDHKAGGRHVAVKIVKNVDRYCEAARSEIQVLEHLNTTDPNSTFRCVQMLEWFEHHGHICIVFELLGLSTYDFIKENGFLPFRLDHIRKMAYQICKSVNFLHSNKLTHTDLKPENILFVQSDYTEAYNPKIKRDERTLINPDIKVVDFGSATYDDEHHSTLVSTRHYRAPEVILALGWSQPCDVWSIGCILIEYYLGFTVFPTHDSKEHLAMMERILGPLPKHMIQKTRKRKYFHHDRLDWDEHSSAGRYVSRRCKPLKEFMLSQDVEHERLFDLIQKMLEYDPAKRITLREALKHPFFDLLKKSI

Take `COc1ccc(Nc2ncnc3c2oc2cc(-c4ccc5c(c4)OCO5)cnc23)cc1`: the IC50 in experiment [1], in experiment [2], in experiment [3], in experiment [4] and in experiment [5] was greater than 10 µM throughout.
For the compound `Clc1ccc(Nc2ncnc3c2oc2cc(-c4ccc5c(c4)OCO5)cnc23)cc1Cl`, the IC50 in experiment [1], in experiment [2], in experiment [3], in experiment [4] and in experiment [5] was greater than 10 µM each time.
For `COc1ccc(-c2cnc3c(c2)oc2c(N)ncnc23)cc1`, the IC50 in experiment [1], in experiment [2], in experiment [3], in experiment [4] and in experiment [5] was greater than 10 µM throughout.
Take `Fc1ccc(Nc2ncnc3c2oc2cccnc23)cc1Cl`: the IC50 in experiment [1], in experiment [2], in experiment [3], in experiment [4] and in experiment [5] was greater than 10 µM throughout.
Take `c1ccc(Nc2ncnc3c2oc2cc(-c4ccc5c(c4)OCO5)cnc23)cc1`: the IC50 in experiment [1], in experiment [2], in experiment [3], in experiment [4] and in experiment [5] was greater than 10 µM in each case.
Regarding `C1=COc2cc(Nc3ncnc4c3oc3cccnc34)ccc2O1`, the IC50 in experiment [1], in experiment [2], in experiment [3], in experiment [4] and in experiment [5] was greater than 10 µM throughout.
For the compound `Nc1ncnc2c1oc1cccnc12`, the IC50 in experiment [1], in experiment [2], in experiment [3], in experiment [4] and in experiment [5] was greater than 10 µM each time.
Consider `Fc1ccc(Nc2ncnc3c2oc2cc(-c4ccc5c(c4)OCO5)cnc23)cc1Cl`, for which the IC50 in experiment [1], in experiment [2], in experiment [3], in experiment [4] and in experiment [5] was greater than 10 µM each time.
With `Nc1ncnc2c1oc1cc(-c3ccc(Cl)cc3Cl)cnc12`, the IC50 is greater than 10 µM in experiment [1]; greater than 10 µM in experiment [2]; 0.049 µM in experiment [3]; greater than 10 µM in experiment [4]; 0.6 µM in experiment [5].
Consider `COc1cc(Nc2ncnc3c2oc2cc(-c4ccc5c(c4)OCO5)cnc23)cc(OC)c1OC`, for which the half-inhibitory concentration (IC50) in experiment [1], in experiment [2], in experiment [3], in experiment [4] and in experiment [5] was greater than 10 µM each time.
For `COc1cc(Nc2ncnc3c2oc2cccnc23)cc(OC)c1`, the IC50 in experiment [1], in experiment [2], in experiment [3], in experiment [4] and in experiment [5] was greater than 10 µM each time.
Regarding `COc1ccc(Nc2ncnc3c2oc2cccnc23)cc1OC`, the IC50 in experiment [1], in experiment [2], in experiment [3], in experiment [4] and in experiment [5] was greater than 10 µM each time.
In the case of `Cc1ccc(-c2cnc3c(c2)oc2c(N)ncnc23)cc1`, the IC50 in experiment [1] was greater than 10 µM; in experiment [2], greater than 10 µM; in experiment [3], 0.61 µM; in experiment [4], greater than 10 µM; in experiment [5] it was 4.4 µM.
For the compound `Nc1ncnc2c1oc1cc(-c3ccc(Cl)c(Cl)c3)cnc12`, the IC50 in experiment [1], in experiment [2], in experiment [3], in experiment [4] and in experiment [5] was greater than 10 µM in each case.
On to `COc1cc(Nc2ncnc3c2oc2cccnc23)cc(OC)c1OC`, for which the IC50 in experiment [1], in experiment [2], in experiment [3], in experiment [4] and in experiment [5] was greater than 10 µM throughout.
Take `Fc1cc(Br)ccc1Nc1ncnc2c1oc1cccnc12`: the IC50 in experiment [1], in experiment [2], in experiment [3], in experiment [4] and in experiment [5] was greater than 10 µM in each case.
In the case of `Clc1ccc(Nc2ncnc3c2oc2cc(-c4ccc5c(c4)OCO5)cnc23)cc1`, the IC50 in experiment [1], in experiment [2], in experiment [3], in experiment [4] and in experiment [5] was greater than 10 µM in each case.
With `Nc1ncnc2c1oc1cc(-c3ccccc3)cnc12`, the IC50 in experiment [1] is greater than 10 µM; in experiment [2] it was greater than 10 µM; in experiment [3] it was 0.69 µM; in experiment [4], greater than 10 µM; in experiment [5], 3.1 µM.
For `Nc1ncnc2c1oc1cc(-c3ccc4c(c3)OCO4)cnc12`, the IC50 in experiment [1] was greater than 10 µM; in experiment [2], greater than 10 µM; in experiment [3], 0.32 µM; in experiment [4], greater than 10 µM; in experiment [5], 2.3 µM.
For the compound `COc1ccc(Nc2ncnc3c2oc2cccnc23)cc1`, the IC50 in experiment [1], in experiment [2], in experiment [3], in experiment [4] and in experiment [5] was greater than 10 µM in each case.
With `COc1ccc(Nc2ncnc3c2oc2cc(-c4ccc5c(c4)OCO5)cnc23)cc1OC`, the IC50 in experiment [1], in experiment [2], in experiment [3], in experiment [4] and in experiment [5] was greater than 10 µM each time.
Regarding `Cc1ccc(Nc2ncnc3c2oc2cc(-c4ccc5c(c4)OCO5)cnc23)cc1`, the IC50 in experiment [1], in experiment [2], in experiment [3], in experiment [4] and in experiment [5] was greater than 10 µM each time.
In the case of `c1nc(Nc2ccc3c(c2)OCO3)c2oc3cc(-c4ccc5c(c4)OCO5)cnc3c2n1`, the IC50 in experiment [1], in experiment [2], in experiment [3], in experiment [4] and in experiment [5] was greater than 10 µM in each case.
For the compound `Nc1ncnc2c1oc1cc(-c3cccc(Cl)c3)cnc12`, the IC50 was greater than 10 µM in experiment [1]; greater than 10 µM in experiment [2]; 1 µM in experiment [3]; greater than 10 µM in experiment [4]; greater than 10 µM in experiment [5].
Regarding `c1cnc2c(c1)oc1c(Nc3ccc4c(c3)OCO4)ncnc12`, the IC50 in experiment [1], in experiment [2], in experiment [3], in experiment [4] and in experiment [5] was greater than 10 µM in each case.
With `c1ccc(Nc2ncnc3c2oc2cccnc23)cc1`, the IC50 in experiment [1], in experiment [2], in experiment [3], in experiment [4] and in experiment [5] was greater than 10 µM each time.
